One assay has as its system BV-2. As to the kind of experiment: Antiinflammatory activity in mouse BV2 cells assessed as inhibition of LPS-induced NO production after 24 hrs by Griess reagent method. The class given is functional, cell-based. The note with it: BV-2, 24 h. A digest of the protocol: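 Microglial BV2 cells treated with test agents, then stimulated with LPS (0.5 µg/mL); nitrite accumulated in medium over 24 h measured with Griess reagent as NO readout; IC50 taken from concentration-response curves.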
In general terms: The Griess reaction detects nitrite, a stable product of nitric oxide.

Assay [1] in a line: Inhibition of NADPH oxidase-mediated ROS production in LPS-stimulated mouse BV2 cells after 20 mins by flow cytometry. Format: cell-based. The settings on record: BV-2, 20 min. Summed up:
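BV2 cells preloaded with 2′,7′-dichlorofluorescin diacetate, exposed to test agents for 20 min, then LPS-stimulated; H2O2 quantified 30 min later by flow cytometry, expressed as mean channel fluorescence; IC50 from concentration-response curves.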
Background: A flow cytometer gives signals particle by particle.

Assay [2] relates to Radical scavenging activity. As to the kind of experiment: Antioxidant activity assessed as DPPH free radical scavenging activity. Format: functional. Summed up: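 Diluted drugs combined with DPPH solution in microplate; absorbance read at 517 nm; IC50 derived from concentration-response curves.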
Background: The DPPH test is a chemical assay of radical scavenging.

This note sets out measurements from ChEMBL document CHEMBL1151482, “Phenolic constituents from the stem bark of Magnolia officinalis” (J Nat Prod, 2009).

Structures are written as SMILES. Converted amounts (≈) assume the structure as drawn.

What is called IC50 is the point on the concentration scale where inhibition reaches its midpoint. `C=CCc1cc(-c2cc(O)ccc2O)ccc1O` [MAGNATRIOL B]: the IC50 in the assay with BV-2 came to 0.5 µg/mL (≈ 2.06 µM); in assay [1] it was 20.6 µg/mL (≈ 85 µM); in assay [2], 27.6 µg/mL (≈ 114 µM).
Take `C=CCc1ccc(O)c(-c2cc(O)ccc2O)c1` [RANDAIOL]: the IC50 with BV-2 turned out to be 1.2 µg/mL (≈ 4.95 µM); in assay [2] it was 21.6 µg/mL (≈ 89.2 µM).
For the molecule `C=CCc1ccc(O)c(-c2cc(C=O)ccc2O)c1` [MAGNALDEHYDE], the IC50 in the assay with BV-2 was determined as 9.2 µg/mL (≈ 36.2 µM).
